What is called MIC is the least concentration at which growth counts as inhibited.

Values after ≈ are worked out from the molar mass of the structure shown. Active and inactive are the calls of the source. No cut-off for these calls is given here. Some results are limits rather than exact numbers.

The subject of one experiment is Bacillus subtilis. Description: Antibacterial activity against Bacillus subtilis ATCC 6051 by microdilution assay. It counts as functional. An outline of the steps:
(§1)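 Turbidimetric broth microdilution. Log-phase cells were washed and resuspended in broth (LB at 37 °C for B. subtilis and S. aureus; oat bran broth at 28 °C for S. scabies) and seeded at 1 × 10⁵ CFU/mL. Twofold serial dilutions were made with DMSO ≤1% (v/v). A620 was read, then plates were incubated with vigorous shaking. MIC was the lowest concentration with no apparent growth versus vehicle-only medium without cells. Run in triplicate.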
On the technique in general: Broth dilution looks for growth in wells or tubes with falling amounts of substance.

Another experiment has as its system Streptomyces scabiei. Briefly: Antibacterial activity against Streptomyces scabiei CGMCC4.7610246 by microdilution assay. It counts as functional. Summed up: as §1
Experiment [1] has as its system Staphylococcus aureus. Description: Antibacterial activity against Staphylococcus aureus ATCC 25923 by microdilution assay. The format is functional. An outline of the steps:
as §1

For experiment [2], the system named is Staphylococcus aureus. Briefly: Antibacterial activity against methicillin-resistant Staphylococcus aureus by microdilution assay. It counts as functional. An outline of the steps:
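Log-phase cells seeded at 1 × 10⁵ CFU/mL. Twofold serial dilutions made in broth with DMSO cosolvent, at most 1% v/v. Turbidity read at 620 nm before and after incubation with vigorous shaking. MIC is the lowest concentration with no apparent growth versus the medium-plus-vehicle control. Run in triplicate.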

Another experiment has as its system Escherichia coli. Briefly: Antibacterial activity against Escherichia coli at 100 uM measured after 5 to 6 hrs by microdilution assay. It counts as functional, organism-based.
For experiment [3], the system named is Pseudomonas aeruginosa. Briefly: Antibacterial activity against Pseudomonas aeruginosa at 100 uM measured after 5 to 6 hrs by microdilution assay. The format is functional, organism-based.
Experiment [4] has as its system Pseudomonas aeruginosa. Description: Antibacterial activity against multi-drug resistant Pseudomonas aeruginosa at 100 uM measured after 5 to 6 hrs by microdilution assay. It counts as functional, organism-based. An outline of the steps: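 Log-phase cells seeded at 1 × 10⁵ CFU/mL. Single-dose screen at 100 μM, with DMSO cosolvent at most 1% v/v. Growth measured turbidimetrically at 620 nm, before and after incubation with vigorous shaking.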

Consider `CC1(C)[C@H](O)[C@@H](O)[C@H](O)[C@]2(C)[C@H]3C(=O)C=C4[C@@H]5C[C@@](C)(C(=O)O)CC[C@]5(C)CC[C@@]4(C)[C@]3(C)CC[C@@H]12`, for which the MIC against Bacillus subtilis, with Streptomyces scabiei, in the experiment with Staphylococcus aureus [1] and with Staphylococcus aureus [2] was over 50 µg/mL each time. Besides, the result in the experiment on Escherichia coli, in the experiment with Pseudomonas aeruginosa [3] and in the experiment with Pseudomonas aeruginosa [4] was inactive.
For the compound `CC1(C)[C@@H](O)CC[C@]2(C)[C@H]3CC=C4[C@@H]5C[C@@](C)(C(=O)OCc6ccccc6)CC[C@]5(C)CC[C@@]4(C)[C@]3(C)CC[C@@H]12`, the MIC against Bacillus subtilis, against Streptomyces scabiei, in the experiment with Staphylococcus aureus [1] and in the experiment with Staphylococcus aureus [2] was over 50 µg/mL each time. Moreover, the result in the experiment with Escherichia coli, with Pseudomonas aeruginosa [3] and in the experiment on Pseudomonas aeruginosa [4] was inactive.
`CC1(C)[C@@H](O)CC[C@]2(C)[C@H]3CC=C4[C@@H]5C[C@@](C)(C(=O)O)CC[C@]5(C)CC[C@@]4(C)[C@]3(C)CC[C@@H]12`: the MIC with Bacillus subtilis, against Streptomyces scabiei, against Staphylococcus aureus [1] and in the experiment with Staphylococcus aureus [2] was over 50 µg/mL in each case. Besides, the result in the experiment on Escherichia coli, in the experiment on Pseudomonas aeruginosa [3] and with Pseudomonas aeruginosa [4] was inactive.
Turning to `CCOC(=O)[C@@]1(C)CC[C@]2(C)CC[C@]3(C)C(=CC(=O)[C@@H]4[C@@]5(C)[C@@H](O)[C@H](O)[C@H](O)C(C)(C)[C@@H]5CC[C@]43C)[C@@H]2C1`, the MIC against Bacillus subtilis is 16.9 µg/mL (≈ 31.8 µM); in the experiment with Streptomyces scabiei, 2.1 µg/mL (≈ 3.96 µM); against Staphylococcus aureus [1] it was 4.2 µg/mL (≈ 7.91 µM); against Staphylococcus aureus [2] it was 4 µg/mL (≈ 7.54 µM). Besides, the outcome in the experiment on Escherichia coli, with Pseudomonas aeruginosa [3] and in the experiment on Pseudomonas aeruginosa [4] was inactive.
On to `CC1(C)C(=O)C=C[C@]2(C)[C@H]3C(=O)C=C4[C@@H]5C[C@@](C)(C(=O)OCc6ccccc6)CC[C@]5(C)CC[C@@]4(C)[C@]3(C)CC[C@@H]12`, for which the MIC against Bacillus subtilis, against Streptomyces scabiei, with Staphylococcus aureus [1] and in the experiment with Staphylococcus aureus [2] was over 50 µg/mL each time. The result in the experiment on Escherichia coli, with Pseudomonas aeruginosa [3] and in the experiment on Pseudomonas aeruginosa [4] was inactive.
As to `CCCCOC(=O)[C@@]1(C)CC[C@]2(C)CC[C@]3(C)C(=CC(=O)[C@@H]4[C@@]5(C)[C@@H](O)[C@H](O)[C@H](O)C(C)(C)[C@@H]5CC[C@]43C)[C@@H]2C1`, the minimal inhibitory concentration (MIC) against Bacillus subtilis was over 35.7 µg/mL; in the experiment on Streptomyces scabiei it was 4.4 µg/mL (≈ 7.87 µM); with Staphylococcus aureus [1] it was over 35.7 µg/mL; against Staphylococcus aureus [2], 4 µg/mL (≈ 7.16 µM). In addition, the result in the experiment with Escherichia coli, with Pseudomonas aeruginosa [3] and with Pseudomonas aeruginosa [4] was inactive.
On to `CC(C)OC(=O)[C@@]1(C)CC[C@]2(C)CC[C@]3(C)C(=CC[C@@H]4[C@@]5(C)[C@@H](O)[C@H](O)[C@H](O)C(C)(C)[C@@H]5CC[C@]43C)[C@@H]2C1`, for which the MIC was over 33.9 µg/mL against Bacillus subtilis, 4.2 µg/mL (≈ 7.91 µM) in the experiment on Streptomyces scabiei, 8.4 µg/mL (≈ 15.8 µM) with Staphylococcus aureus [1] and 2 µg/mL (≈ 3.77 µM) with Staphylococcus aureus [2]. Further, the outcome in the experiment with Escherichia coli, in the experiment with Pseudomonas aeruginosa [3] and in the experiment with Pseudomonas aeruginosa [4] was inactive.
Regarding `CC1(C)[C@@H](O)[C@@H](O)[C@H](O)[C@]2(C)[C@H]3CC=C4[C@@H]5C[C@@](C)(C(=O)OCc6ccccc6[N+](=O)[O-])CC[C@]5(C)CC[C@@]4(C)[C@]3(C)CC[C@@H]12`, the MIC in the experiment on Bacillus subtilis, against Streptomyces scabiei, in the experiment with Staphylococcus aureus [1] and against Staphylococcus aureus [2] was over 50 µg/mL throughout. For the same compound, the result with Escherichia coli, in the experiment on Pseudomonas aeruginosa [3] and with Pseudomonas aeruginosa [4] was inactive.
In the case of `CC1(C)[C@@H](O)[C@@H](O)[C@H](O)[C@]2(C)[C@H]3CC=C4[C@@H]5C[C@@](C)(C(=O)OCc6ccccc6Cl)CC[C@]5(C)CC[C@@]4(C)[C@]3(C)CC[C@@H]12`, the MIC in the experiment with Bacillus subtilis, in the experiment on Streptomyces scabiei, in the experiment with Staphylococcus aureus [1] and with Staphylococcus aureus [2] was over 50 µg/mL each time. Further, the result in the experiment on Escherichia coli, with Pseudomonas aeruginosa [3] and in the experiment with Pseudomonas aeruginosa [4] was inactive.
Regarding `CC1(C)[C@H](O)[C@@H](O)[C@H](O)[C@]2(C)[C@H]3C(=O)C=C4[C@@H]5C[C@@](C)(C(=O)OCc6ccccc6)CC[C@]5(C)CC[C@@]4(C)[C@]3(C)CC[C@@H]12`, the MIC against Bacillus subtilis is over 37.8 µg/mL; against Streptomyces scabiei, over 37.8 µg/mL; against Staphylococcus aureus [1] it was over 37.8 µg/mL; in the experiment with Staphylococcus aureus [2], 4 µg/mL (≈ 6.75 µM). Further, the outcome in the experiment with Escherichia coli, in the experiment on Pseudomonas aeruginosa [3] and in the experiment on Pseudomonas aeruginosa [4] was inactive.
For `CC1(C)[C@@H](O)[C@@H](O)[C@H](O)[C@]2(C)[C@H]3C(=O)C=C4[C@@H]5C[C@@](C)(C(=O)OCc6ccc(Cl)cc6)CC[C@]5(C)CC[C@@]4(C)[C@]3(C)CC[C@@H]12`, the MIC in the experiment on Bacillus subtilis, with Streptomyces scabiei, in the experiment on Staphylococcus aureus [1] and with Staphylococcus aureus [2] was over 50 µg/mL throughout. Further, the outcome in the experiment on Escherichia coli, in the experiment with Pseudomonas aeruginosa [3] and in the experiment on Pseudomonas aeruginosa [4] was inactive.
Take `CC1(C)[C@@H](O)[C@@H](O)[C@H](O)[C@]2(C)[C@H]3CC=C4[C@@H]5C[C@@](C)(C(=O)OCc6ccccc6)CC[C@]5(C)CC[C@@]4(C)[C@]3(C)CC[C@@H]12`: the MIC against Bacillus subtilis is over 36.9 µg/mL; against Streptomyces scabiei it was over 36 µg/mL; in the experiment with Staphylococcus aureus [1], over 36.9 µg/mL; in the experiment with Staphylococcus aureus [2] it was 8 µg/mL (≈ 13.8 µM). Besides, the outcome with Escherichia coli, in the experiment with Pseudomonas aeruginosa [3] and in the experiment on Pseudomonas aeruginosa [4] was inactive.
In the case of `COC(=O)[C@@]1(C)CC[C@]2(C)CC[C@]3(C)C(=CC(=O)[C@@H]4[C@@]5(C)[C@@H](O)[C@H](O)[C@H](O)C(C)(C)[C@@H]5CC[C@]43C)[C@@H]2C1`, the MIC against Bacillus subtilis, in the experiment on Streptomyces scabiei, in the experiment on Staphylococcus aureus [1] and with Staphylococcus aureus [2] was over 50 µg/mL throughout. Besides, the result in the experiment with Escherichia coli, in the experiment on Pseudomonas aeruginosa [3] and with Pseudomonas aeruginosa [4] was inactive.
`CC1(C)S[C@@H]2[C@H](NC(=O)[C@H](N)c3ccccc3)C(=O)N2[C@H]1C(=O)O` [AMPICILLIN]: in the experiment on Staphylococcus aureus [1], inhibition of growth (MIC) required 1.4 µg/mL (≈ 4.01 µM).
For the compound `CC1(C)C(=O)[C@@H]2O[C@@H]2[C@]2(C)[C@H]3CC=C4[C@@H]5C[C@@](C)(C(=O)OCc6ccccc6)CC[C@]5(C)CC[C@@]4(C)[C@]3(C)CC[C@@H]12`, the MIC in the experiment on Bacillus subtilis, in the experiment on Streptomyces scabiei, against Staphylococcus aureus [1] and with Staphylococcus aureus [2] was over 50 µg/mL throughout. Moreover, the outcome with Escherichia coli, with Pseudomonas aeruginosa [3] and with Pseudomonas aeruginosa [4] was inactive.
As for `CN[C@@H]1[C@H](O[C@H]2[C@H](O[C@H]3[C@H](O)[C@@H](O)[C@H](N=C(N)N)[C@@H](O)[C@@H]3N=C(N)N)O[C@@H](C)[C@]2(O)C=O)O[C@@H](CO)[C@H](O)[C@H]1O` [STREPTOMYCIN], the MIC in the experiment with Bacillus subtilis is 2.9 µg/mL (≈ 4.99 µM); in the experiment on Streptomyces scabiei it was 5.8 µg/mL (≈ 9.97 µM).

The record behind these values is ChEMBL document CHEMBL4477166, “18β-Glycyrrhetinic Acid Derivatives Possessing a Trihydroxylated A Ring Are Potent Gram-Positive Antibacterial Agents” (2016).
